Cytotoxicity data for 72 compounds are collected here from ChEMBL document CHEMBL4513216, “Probing the Open Global Health Chemical Diversity Library for Multistage-Active Starting Points for Next-Generation Antimalarials” (ACS Infect Dis, 2020).

This data set can be described thus: Toxicity liver stage against HepG2, at 10uM. Conditions: human, HepG2-A16-CD81EGFP cells; read-out: INHIBITION
Set-up: test concentration 10 uM, cell line HepG2-A16-CD81EGFP. Type of data set: cell-based. In outline:
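Uninfected HepG2-A16-CD81EGFP cells, 3 × 10^3 per well, 1536-well, plated on prespotted compound at 10 μM final, parasite-free screening media added to match infected plates; puromycin 10 μM positive, DMSO 0.5% negative; run in parallel with 48 h PbLuc assay at 37 °C, 5% CO2; viability by CellTiter-Glo luminescence, normalized to controls.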
`CCn1cnnc1CNC(=O)c1ccc(Br)cc1F`: the cytotoxicity at 10 µM was -18.2%.
Next, `CC(=O)N1CCCN(C(=O)Cc2ccc3c(c2)OCO3)CC1`: -15.1%; `CS(=O)(=O)NCCCNc1ccc(C(F)(F)F)cc1C#N`: -2.18%; `COCC(=O)N1CCCC2(CCN(Cc3cccc(C)n3)C2=O)C1` (configuration not stated): -0.559%.
The value for `CCN1C(=O)C2(CCOCC2)c2cc(NC(=O)COC)ccc21` was -0.82%; that for `CCc1noc(-c2ccc(SCC(=O)O)nc2)n1` was -10.9%; that for `CCn1ccnc1CN1CCCN(C(=O)c2cc[nH]n2)CC1` was -8.04%.
The value for `Cc1ccc(C(=O)NS(=O)(=O)Cc2ccccc2)cc1S(C)(=O)=O` was 3.09%.
In the case of `COCCN1CC[C@H]2CN(Cc3ccc(C)s3)C[C@@H]2C1=O`, the cytotoxicity at 10 µM was -3.72%.
Next, `OC(COc1ccccc1)CN1CCC(c2ccn[nH]2)CC1` (configuration not stated): -3.76%.
Next, `N#Cc1ccccc1C(=O)N1CCC2(CC(=O)NC2=O)C1` (configuration not stated): -19.6%.
Next, `O=C(c1cccnc1)N1Cc2nccn2CC(COc2cccnc2)C1` (configuration not stated): 4.01%; `CCN(C1CCN(C(=O)c2cccc(Cl)c2)CC1)S(C)(=O)=O`: 0.209%.
With `O=C(CN1CCOc2ccccc2C1)NCc1cc2n(n1)CCNC2`, the cytotoxicity at 10 µM was found to be 1.03%.
Next, `C1CC(CN2CCO[C@H]3[C@H](OCC4CC4)CC[C@@H]32)CCO1`: -13.3%; `O=C(c1cc(-c2ccco2)nc2c(Cl)cccc12)N1CC[C@H]2CNC[C@H]21`: -3.29%.
The value for `O=C(c1ccco1)N1C[C@@H]2OCCN(c3ncccn3)[C@@H]2C1` was 6.4%; that for `Cc1n[nH]c(C2CN(CC(=O)NCc3ccco3)CCO2)n1` (configuration not stated) was 23%.
The value for `CN(Cc1ccc(Cl)cc1)S(=O)(=O)N(C)Cc1cnn(C)c1` was 16.5%.
On to `COc1ccc(S(=O)(=O)N2CCn3cnc(COCC4CC4)c3C2)cc1`, for which the cytotoxicity at 10 µM is -0.262%.
As to `CCOCC1CN(C(=O)c2cccnc2)Cc2cnn(C)c21` (configuration not stated), the cytotoxicity at 10 µM was -1.28%.
The value for `Cc1cnn(CCCNC(=O)NCCC(=O)Nc2ccccc2)c1` was 2.72%.
The value for `O=C(CN(CC(O)c1ccc(F)cc1)C1CC1)NC(C1CC1)C1CC1` (configuration not stated) was 11.8%.
Regarding `CC(C(=O)Nc1ccnn1C(C)C)N1CCN(Cc2ccccc2)CC1` (configuration not stated), the cytotoxicity at 10 µM was -7.55%.
The value for `Cc1ncsc1C(=O)NCCN1CCCCCC1=O` was 12.1%; that for `O=C1CCC2(CCNCC2)CN1CCCOc1cccnc1` was -13.2%; that for `Cc1nc(C)n(CC2CCCCN2c2ccnc(-c3ccccc3)n2)n1` (configuration not stated) was -1.17%.
Next, `CCC(C(=O)NC1CCCCC1)n1ccc2ncccc2c1=O` (configuration not stated): 2.17%; `Cc1c[nH]c(CN2CCCn3nc(CNS(C)(=O)=O)cc3C2)n1`: 1.79%; `O=C(NCC1CCC2(CCNCC2)O1)C1CC1` (configuration not stated): -5.01%.
For the compound `CC(C)CCN1CCN(CC(=O)Nc2ccc3nsnc3c2)CC1`, the cytotoxicity at 10 µM is -0.216%.
For `CN(C)c1ccc(C(=O)N2CCCC(n3cncn3)C2)nn1` (configuration not stated), the cytotoxicity at 10 µM was found to be 0.47%.
Next, `CN(C)S(=O)(=O)N1CCN(CC2CCOc3ccccc3C2)CC1` (configuration not stated): -0.529%; `CC(C)CC(CO)NC(=O)NCc1csc(N(C)C)n1` (configuration not stated): 6.07%; `CC(C)C(=O)NC1COC2(CCN(Cc3cccnc3)CC2)C1` (configuration not stated): 2.11%.
Consider `O=S(=O)(Nc1cnc(N2CCOCC2)nc1)c1ccc(C(F)(F)F)cc1`, for which the cytotoxicity at 10 µM is -2.73%.
Regarding `CCn1cc(CN(C)S(=O)(=O)c2ccc(NC(C)=O)cc2)cn1`, the cytotoxicity at 10 µM came out at 9.22%.
Consider `CCn1nc(C)c(NC(=O)CN2CC[C@H](CO)[C@@H](O)C2)c1C`, for which the cytotoxicity at 10 µM amounted to 0.887%.
The value for `CCCn1cnnc1CNC(=O)C1COc2c(cccc2OC)C1` (configuration not stated) was -1.26%; that for `CNS(=O)(=O)c1ccc(C(=O)NC2CCc3nc(C)cn3C2)o1` (configuration not stated) was -12.3%; that for `Cc1cc(N2CCN(C3CCSCC3)CC2)n2nc(C)c(C)c2n1` was 0.0879%.
Next, `Cc1ccsc1CN1C[C@@H]2CN(Cc3cccnc3)CCO[C@@H]2C1`: 8%; `O=C(O)c1cc(-c2ccncc2F)cc(S(=O)(=O)N2CCCCCC2)c1`: -0.2%.
The value for `C=C(C)CN1CCN(Cc2cnc(OC)nc2)CC1` was 5.16%; that for `CN1CCc2c(C#N)c(NCCc3ccccc3)n3cnnc3c2C1` was 12.4%; that for `CN(C)C(=O)c1cccc(CN2CCN(CCO)CC2)c1` was -28.6%.
For the compound `CCCS(=O)(=O)N1CCC2(CN(c3ccccc3)C(=O)CN2C)C1` (configuration not stated), the cytotoxicity at 10 µM came to 4.15%.
Next, `CC(C)(C)OC(=O)NCC(=O)NCc1ccc(Cl)s1`: -11.3%; `NC(=O)c1cnn2c1NCC(CNCCc1ccco1)C2` (configuration not stated): 1.46%.
Next, `COc1ccc(NC(C)c2ccc(C#N)cc2)cc1N1CCCC1=O` (configuration not stated): -7.43%; `CC(=O)N1N=C(c2ccncc2)OC1C(=O)N(C)CCc1ccccc1` (configuration not stated): 12.9%.
Consider `CCOc1nc2cnccc2n(CC(=O)NCc2ccc(C)cc2)c1=O`, for which the cytotoxicity at 10 µM is -0.0308%.
The value for `O=C1[C@H]2CN(Cc3ccc(F)cc3)C[C@H]2CN1c1ccsc1` was -87.8%.
Regarding `Cn1ccnc1CNC1CCCOc2c1ccc1ccccc21` (configuration not stated), the cytotoxicity at 10 µM is 13.3%.
With `O=C(Cc1ccccc1)N1CCC2(CC1)COCCN2CC1CC1`, the cytotoxicity at 10 µM is -78.5%.
The value for `COCCN1CCN(Cc2noc(C3CC3)n2)CC1C` (configuration not stated) was 1.43%; that for `CC(C)c1csc(C(=O)N2CCCC(Cn3cc(CO)nn3)C2)n1` (configuration not stated) was 6.29%.
Next, `Cc1nnc2n1CCN(Cc1c(Cl)ccc3cccnc13)C2`: 8.25%; `Cc1ccccc1OCCC(=O)NC(C)c1nnc2n1CCCCC2` (configuration not stated): -12.3%.
The value for `CN(C)C(=O)c1n[nH]c2c1CN(CC1CCC1)C2` was -2.22%; that for `CN(CC(C)(C)C)S(=O)(=O)c1ccc(C(F)(F)F)nc1` was 3.24%.
Turning to `CCOc1cccc2c1OCC(C(=O)NS(=O)(=O)c1ccc(Br)s1)=C2`, the cytotoxicity at 10 µM was -11.6%.
Next, `CCN(CC)S(=O)(=O)CC(=O)Nc1ccsc1`: -2.77%; `COc1cc(C(=O)N(Cc2cccs2)C2CC2)cc2c1OCCO2`: 8.45%; `CCC(C)(CC(=O)O)NC(=O)Cc1ccccc1F` (configuration not stated): -1.28%.
Next, `Cc1nn(C)c(N2CCOCC2)c1CNCC1CCN(C2CC2)C1` (configuration not stated): -3.32%.
`Cn1cc(-c2nc(CN3CCc4c(ncn4C4CC4)C3)cs2)cn1`: the cytotoxicity at 10 µM was -17.6%.
The value for `CN(C)c1ccccc1CN1CCCCC1CNS(C)(=O)=O` (configuration not stated) was 0.212%; that for `CNC(=O)c1cccc(Nc2cnn(C)c2)c1` was 6.77%.
Consider `CCc1noc(CN(C)C(=O)C2COc3ccccc3C2)n1` (configuration not stated), for which the cytotoxicity at 10 µM came out at 1.3%.
The value for `COc1ccc(-n2nnnc2C(C)(C)Nc2ccc(C)cc2C)cc1` was 52.4%; that for `CCC(CNC(=O)Cc1cc(C)on1)Oc1cccc(F)c1` (configuration not stated) was -48.2%.
